Data set [1] concerns Neutrophil. Description: Antiinflammatory activity in human neutrophils assessed as inhibition of fMLP/CB-induced elastase release preincubated for 5 mins followed by fMLP/CB stimulation and measured for 10 mins using MeO-Suc-Ala-Ala-Pro-Val-p-nitroanilide as substrate. Type of data set: functional, cell-based. The procedure, abridged:
(§1)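 Human neutrophils stimulated with fMLF. For the superoxide read-out, cells were equilibrated in ferricytochrome c at 0.6 mg/mL. Other steps for superoxide generation and elastase release followed an earlier published protocol. Values are means ± SEM, n = 3 or 4.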

In data set [2] the test system is Neutrophil. Description: Antiinflammatory activity in human neutrophils assessed as inhibition of fMLP/CB-induced superoxide anion generation preincubated for 5 mins followed by cytochalasin B/fMLP addition for 3 mins by superoxide dismutase inhibitable reduction of ferricytochrome c based assay. The data set is classed as functional, cell-based. The gist of the method:
as §1

In a further data set the test system is MDA-MB-231. Kind of data set: Cytotoxicity against human MDA-MB-231 cells by MTT assay. The data set is classed as functional, cell-based. On the technique in general: Tetrazolium assays rely on reduction of a dye to a coloured formazan, in cell work by metabolically active cells.
The subject of the next data set is A549. Kind of data set: Cytotoxicity against human A549 cells by MTT assay. Type of data set: functional, cell-based.
The next data set deals with HepG2. Kind of data set: Cytotoxicity against human HepG2 cells by MTT assay. The data set is classed as functional, cell-based.
The nature of data set [3]: Selectivity index, ratio of CC50 for human HuH7 cells to EC50 for DENV2 infected in human HuH7 cells. The note with it: read-out: Ratio CC50/EC50. The data set is classed as toxicity, cell-based.
Another data set deals with dengue virus type 2. Description: Antiviral activity against DENV2 infected in human HuH7 cells. The data set is classed as functional, organism-based. Particulars: Huh-7; call rule not given here.
The mark [4] stands for this setting: Homo sapiens, MDA-MB-231, read-out: IC50.

By IC50 is commonly meant the concentration needed to halve the response being measured. Take `O=c1cc(N2CCOCC2)oc2c(-c3ccccc3)cccc12` [LY-294002]: the values for the IC50 in the data set on Neutrophil [1] and in the data set on Neutrophil [2] were 5.1 µM and 2.1 µM, respectively.

Take `CO/N=C/C(=O)c1ccc(OC/C=C(\C)C(=O)OC)cc1`: the IC50 with MDA-MB-231 (setting [4]), in the data set with A549 and in the data set on HepG2 was > 20 µg/mL throughout.

Consider `COC(=O)c1ccc(O)cc1` [METHYLPARABEN], for which the concentration for half-maximal inhibition (IC50) in the data set on MDA-MB-231 (setting [4]), in the data set on A549 and with HepG2 was > 20 µg/mL in each case.

On to `COC1=CC(=O)c2cc(C)ccc2C1=O`, for which the concentration for half-maximal inhibition (IC50) in the data set with MDA-MB-231 (setting [4]), with A549 and in the data set with HepG2 was > 20 µg/mL in each case.

In the case of `COc1c2ccoc2cc2oc(=O)ccc12` [BERGAPTEN], the half-inhibitory concentration (IC50) with MDA-MB-231 (setting [4]), in the data set on A549 and with HepG2 was > 20 µg/mL in each case.

In the case of `CC1(C)C=Cc2c(cc(O)c3c(=O)cc(-c4ccc(O)cc4)oc23)O1` [ATALANTOFLAVONE], the IC50 in the data set on MDA-MB-231 (setting [4]), with A549 and in the data set on HepG2 was > 20 µg/mL in each case.

Take `COc1cccc2c1C(=O)c1c(O)c3c(c(O)c1C2=O)C[C@@](O)(C(=O)CO)C[C@@H]3O[C@H]1C[C@H](N)[C@H](O)[C@H](C)O1` [DOXORUBICIN]: 0.6 µM corresponded to half-maximal inhibition in the data set with A549 (IC50).

Turning to `CC(C)=CCOc1ccc(C(=O)/C=N/O)cc1`, the IC50 with MDA-MB-231 (setting [4]), in the data set on A549 and in the data set on HepG2 was > 20 µg/mL each time.

As to `CC1(C)C=Cc2c(cc(O)c3c(=O)c4cccc(O)c4[nH]c23)O1` [ATOLAPHYLLIDINE], the IC50 result in the data set with MDA-MB-231 (mda-mb-231) was “Not Active”; with A549 it was 7.8 µM; in the data set with HepG2 it was 7.3 µM.

Consider `CC(C)=CCOc1c2occc2cc2ccc(=O)oc12` [PENTOSALEN], for which the half-maximal inhibitory concentration (IC50) is > 20 µg/mL in the data set with MDA-MB-231 (setting [4]); > 10 µM with Neutrophil [1]; > 20 µg/mL in the data set with A549; 0.2 µM in the data set on Neutrophil [2]; > 20 µg/mL in the data set on HepG2.

Regarding `CO/N=C/C(=O)c1ccc(O/C=C/[C@H](C)C(=O)OC)cc1`, the IC50 in the data set on MDA-MB-231 (setting [4]), with A549 and with HepG2 was > 20 µg/mL in each case.

Consider `CC(C)=CCc1c2c(c3c(c1O)c(=O)c1ccccc1n3C)C=CC(C)(C)O2`, for which the 50% inhibitory concentration (IC50) with MDA-MB-231 (setting [4]), in the data set on A549 and with HepG2 was > 20 µg/mL in each case.

For the compound `C=C(C)C(CC/C(C)=C/COc1ccc2ccc(=O)oc2c1)OO` (configuration not stated), the IC50 in the data set with MDA-MB-231 (setting [4]), in the data set with A549 and in the data set with HepG2 was > 20 µg/mL in each case.

Take `CC1(C)CC[C@]2(C)CC[C@H]3[C@]4(C)CC[C@H]5C(C)(C)C(=O)CC[C@]5(C)[C@H]4CC[C@@]3(C)[C@@H]2C1`: the IC50 in the data set with MDA-MB-231 (setting [4]), in the data set on A549 and in the data set with HepG2 was > 20 µg/mL each time.

In the case of `COc1cc(O)c2c(=O)c3cccc(O)c3n(C)c2c1CC=C(C)C` [GLYCOCITRINE I], the IC50 with MDA-MB-231 (setting [4]), with A549 and with HepG2 was > 20 µg/mL in each case.

For the compound `CO/N=C/C(=O)c1ccc(O)cc1`, the concentration for half-maximal inhibition (IC50) is > 20 µg/mL in the data set on MDA-MB-231 (setting [4]); > 10 µM in the data set on Neutrophil [1]; > 20 µg/mL in the data set with A549; 4.8 µM in the data set on Neutrophil [2]; > 20 µg/mL in the data set on HepG2.

Take `CC(C)=CCOc1c2ccoc2cc2oc(=O)ccc12` [ISOIMPERATORIN]: the IC50 was > 20 µg/mL in the data set with MDA-MB-231 (setting [4]); > 10 µM with Neutrophil [1]; > 20 µg/mL with A549; 2.6 µM in the data set with Neutrophil [2]; > 20 µg/mL in the data set on HepG2.

With `COc1cc2c(c3[nH]c4ccccc4c(=O)c13)C=CC(C)(C)O2`, the IC50 in the data set on MDA-MB-231 (setting [4]), in the data set on A549 and in the data set with HepG2 was > 20 µg/mL in each case.

For the compound `CC(C)=CCc1c2c(c3[nH]c4ccccc4c(=O)c3c1O)C=CC(C)(C)O2` [SEVERIFOLINE], the IC50 in the data set with MDA-MB-231 (setting [4]), with A549 and in the data set with HepG2 was > 20 µg/mL in each case.

As to `COC(=O)/C=C/c1ccc(O)c(OC)c1`, the IC50 in the data set on MDA-MB-231 (setting [4]), with A549 and with HepG2 was > 20 µg/mL in each case.

In the case of `CC1(C)C=Cc2c(ccc3ccc(=O)oc23)O1` [SESALIN], the IC50 is > 20 µg/mL with MDA-MB-231 (setting [4]); > 10 µM in the data set with Neutrophil [1]; > 20 µg/mL with A549; 4.7 µM with Neutrophil [2]; > 20 µg/mL in the data set with HepG2.

On to `C=C(C)C(O)CC/C(C)=C/COc1ccc2ccc(=O)oc2c1` (configuration not stated), for which the IC50 in the data set on MDA-MB-231 (setting [4]), with A549 and in the data set on HepG2 was > 20 µg/mL each time.

On to `C/C(=C\COc1ccc2ccc(=O)oc2c1)C/C=C/C(C)(C)O`, for which the IC50 in the data set on MDA-MB-231 (setting [4]), in the data set with A549 and with HepG2 was > 20 µg/mL throughout.

`COC(=O)c1cccc(O)c1OC` [METHYL 3-HYDROXY-2-METHOXYBENZOATE]: the IC50 with MDA-MB-231 (setting [4]), in the data set with A549 and with HepG2 was > 20 µg/mL each time.

The EC50 is the concentration at which the effect is half-maximal. Higher therefore signals lower potency in that assay. For `CC(C)=CCc1c2c(c3c(c1O)c(=O)c1cccc(O)c1n3C)C=CC(C)(C)O2`, the concentration for half-maximal inhibition (IC50) in the data set on MDA-MB-231 (setting [4]) is > 20 µg/mL; with Neutrophil [1], 3.7 µM; in the data set on A549, > 20 µg/mL; in the data set on Neutrophil [2], > 10 µM; in the data set with HepG2, > 20 µg/mL. Also, in data set [3], the selectivity ratio was 6.3. In the data set on dengue virus type 2, this compound had an EC50 of 5.3 µM.

Consider `CC(C)=CCc1c(O)c(CC=C(C)C)c2c(c1O)c(=O)c1cccc(O)c1n2C`, for which the IC50 in the data set on MDA-MB-231 (setting [4]), in the data set with A549 and in the data set with HepG2 was > 20 µg/mL each time.

Take `C/C(=C\COc1ccc2ccc(=O)oc2c1)C/C=C/C(C)(C)OO`: the half-maximal inhibitory concentration (IC50) with MDA-MB-231 (setting [4]), in the data set on A549 and with HepG2 was > 20 µg/mL throughout.

In the case of `C=CC(C)(C)c1cc2ccc(O)cc2oc1=O`, the IC50 with MDA-MB-231 (setting [4]), in the data set with A549 and in the data set on HepG2 was > 20 µg/mL in each case.

As for `COc1cccc2c(=O)c3c(O)cc4c(c3n(C)c12)C=CC(C)(C)O4`, the IC50 in the data set on MDA-MB-231 (setting [4]), in the data set with A549 and with HepG2 was > 20 µg/mL in each case.

With `COC(=O)/C(C)=C/COc1ccc(C(=O)OC)cc1`, the IC50 in the data set on MDA-MB-231 (setting [4]), in the data set with A549 and in the data set with HepG2 was > 20 µg/mL each time.

Consider `CC(C)=CCc1c2c(c3[nH]c4c(O)cccc4c(=O)c3c1O)C=CC(C)(C)O2` [ATALAPHYLLININE], for which the results for the IC50 result in the data set with MDA-MB-231 (mda-mb-231), in the data set on A549 and with HepG2 were “Not Active”, 7.8 µM and 6.5 µM, respectively.

For the origin of these results see ChEMBL document CHEMBL4145645, “Bioactive Phenolic Components from the Twigs of Atalantia buxifolia” (J Nat Prod, 2018).
